Experimental data taken from ChEMBL document CHEMBL1828541, “New aporphinoid 5-HT2A and α1A antagonists via structural manipulations of nantenine” (Bioorg Med Chem, 2011).

Biological target: T1, Alpha-1A adrenergic receptor (Homo sapiens) (UniProt P35348)
T1 sequence (whole entry): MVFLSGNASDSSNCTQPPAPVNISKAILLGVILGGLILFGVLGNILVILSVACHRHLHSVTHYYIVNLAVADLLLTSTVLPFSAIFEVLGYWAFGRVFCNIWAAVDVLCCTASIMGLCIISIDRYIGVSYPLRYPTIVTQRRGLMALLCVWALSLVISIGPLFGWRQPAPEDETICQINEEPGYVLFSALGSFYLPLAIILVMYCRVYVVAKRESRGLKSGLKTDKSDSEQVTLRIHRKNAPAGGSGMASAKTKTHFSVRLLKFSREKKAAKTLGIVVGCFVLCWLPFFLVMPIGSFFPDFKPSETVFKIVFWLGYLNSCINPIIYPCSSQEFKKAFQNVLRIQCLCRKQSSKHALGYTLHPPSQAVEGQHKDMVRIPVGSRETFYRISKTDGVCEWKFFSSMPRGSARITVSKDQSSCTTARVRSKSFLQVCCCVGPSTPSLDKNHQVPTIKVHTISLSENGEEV
Assay: Antagonist activity at human alpha1A receptor assessed as inhibition of intracellular calcium mobilization by FLIPR assay
Type: functional, cell-based
How it was run: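 Human α1A-adrenergic receptor, FLIPR Tetra calcium-mobilization assay with a calcium-sensitive fluorescent dye. Ke was derived from agonist concentration-response EC50 shifts by a single antagonist concentration, using Ke = [L]/(DR-1) as for the 5-HT2A set.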

Row | SMILES | Ke
1 | CCCCCN1CCc2cc(OC)c(OC)c3c2C1Cc1cc2c(cc1-3)OCO2 (racemic) | 720 nM
2 | COc1cc2c3c(c1OCC(C)C)-c1cc4c(cc1CC3N(C)CC2)OCO4 (racemic) | > 10000 nM
3 | COc1cc2c3c(c1OCCC(C)C)-c1cc4c(cc1CC3N(C)CC2)OCO4 (racemic) | > 10000 nM
4 | CCN1CCc2cc(OC)c(OC)c3c2C1Cc1cc2c(cc1-3)OCO2 (racemic) | 26 nM
5 | COc1cc2c3c(c1OC)-c1cc4c(cc1CC3N(C)CC2)OCO4 (racemic) | 36 nM
6 | CCCCOc1cc2c3c(c1OC)-c1cc4c(cc1CC3N(C)CC2)OCO4 (racemic) | 234 nM
7 | C=CCOc1c(OC)cc2c3c1-c1cc4c(cc1CC3N(C)CC2)OCO4 (racemic) | > 10000 nM
8 | COc1cc2c3c(c1OCC1CCCCC1)-c1cc4c(cc1CC3N(C)CC2)OCO4 (racemic) | > 10000 nM
9 | CCCCCCOc1c(OC)cc2c3c1-c1cc4c(cc1CC3N(C)CC2)OCO4 (racemic) | > 10000 nM
10 | CCC(CC)COc1c(OC)cc2c3c1-c1cc4c(cc1CC3N(C)CC2)OCO4 (centres undefined) | > 10000 nM
11 | CCCN1CCc2cc(OC)c(OC)c3c2C1Cc1cc2c(cc1-3)OCO2 (racemic) | 38 nM
12 | CCCOc1cc2c3c(c1OC)-c1cc4c(cc1CC3N(C)CC2)OCO4 (racemic) | 133 nM
13 | COc1cc2c3c(c1OCC1CCC1)-c1cc4c(cc1CC3N(C)CC2)OCO4 (racemic) | > 10000 nM
14 | COc1cc2c3c(c1OCCCO)-c1cc4c(cc1CC3N(C)CC2)OCO4 (racemic) | > 10000 nM
15 | COc1c(Br)c2c3c(c1OC)-c1c(Br)c4c(c(Br)c1CC3N(C)CC2)OCO4 (racemic) | > 10000 nM
16 | COc1c(OCc2ccccc2)cc2c3c1-c1cc4c(cc1CC3N(C)CC2)OCO4 (racemic) | 1920 nM
17 | CCCCN1CCc2cc(OC)c(OC)c3c2C1Cc1cc2c(cc1-3)OCO2 (racemic) | 210 nM
18 | COc1c(OCC2CC2)cc2c3c1-c1cc4c(cc1CC3N(C)CC2)OCO4 (racemic) | 195 nM
19 | CCOc1cc2c3c(c1OC)-c1cc4c(cc1CC3N(C)CC2)OCO4 (racemic) | 52 nM
20 | COc1c(Br)c2c3c(c1OC)-c1cc4c(cc1CC3N(C)CC2)OCO4 (racemic) | > 10000 nM
21 | COc1cc2c3c(c1OC)-c1cc4c(cc1CC3N(CC1CC1)CC2)OCO4 (racemic) | 319 nM
22 | CCCCCOc1cc2c3c(c1OC)-c1cc4c(cc1CC3N(C)CC2)OCO4 (racemic) | 449 nM
23 | COc1cc2c3c(c1OCC1CCCC1)-c1cc4c(cc1CC3N(C)CC2)OCO4 (racemic) | > 10000 nM

Biological target: 5-hydroxytryptamine receptor 2A (Homo sapiens) (UniProt P28223)
Sequence (P28223 whole entry): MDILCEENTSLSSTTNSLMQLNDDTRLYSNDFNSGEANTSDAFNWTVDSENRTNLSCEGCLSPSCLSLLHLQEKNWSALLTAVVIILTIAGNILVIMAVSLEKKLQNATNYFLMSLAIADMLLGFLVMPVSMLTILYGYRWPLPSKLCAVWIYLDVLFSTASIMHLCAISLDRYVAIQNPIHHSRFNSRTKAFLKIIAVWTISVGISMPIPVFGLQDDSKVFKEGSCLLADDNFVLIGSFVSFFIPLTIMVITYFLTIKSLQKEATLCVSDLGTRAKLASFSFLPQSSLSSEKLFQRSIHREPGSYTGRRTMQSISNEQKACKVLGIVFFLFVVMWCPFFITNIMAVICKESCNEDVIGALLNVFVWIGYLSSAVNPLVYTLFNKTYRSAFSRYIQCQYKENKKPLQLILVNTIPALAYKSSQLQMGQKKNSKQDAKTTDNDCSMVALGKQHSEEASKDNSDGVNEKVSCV
Assay: Agonist activity at human 5-HT2A receptor assessed as intracellular calcium mobilization at 10 uM by FLIPR assay
Type: functional, cell-based
How it was run: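 Multi-well FLIPR Tetra screen at 10 μM for intrinsic activity at human 5-HT2A receptor. Read-out is receptor-mediated mobilization of internal calcium, detected with a calcium-sensitive fluorescent dye.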

Row | SMILES | Emax
24 | COc1cc2c3c(c1OCCC(C)C)-c1cc4c(cc1CC3N(C)CC2)OCO4 (racemic) | 19%
25 | COc1cc2c3c(c1OCC1CCC1)-c1cc4c(cc1CC3N(C)CC2)OCO4 (racemic) | 25%
26 | COc1cc2c3c(c1OCC1CCCC1)-c1cc4c(cc1CC3N(C)CC2)OCO4 (racemic) | 35%

Biological target: 5-hydroxytryptamine receptor 2A (Homo sapiens) (UniProt P28223)
Assay: Antagonist activity at human 5-HT2A receptor assessed as inhibition of intracellular calcium mobilization by FLIPR assay
Type: functional, cell-based
How it was run: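 FLIPR Tetra calcium-dye assay at human 5-HT2A. Compounds without intrinsic activity that inhibited the fluorescence rise to the EC80 of 5-HT by at least 50% at 10 μM went on to Ke determination. For this, an 8-point half-log 5-HT concentration-response curve was run with and without a single antagonist concentration. Ke = [L]/(DR-1), where DR = A'/A (ratio of 5-HT EC50s).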

Row | SMILES | Ke
27 | CCCCCN1CCc2cc(OC)c(OC)c3c2C1Cc1cc2c(cc1-3)OCO2 (racemic) | > 10000 nM
28 | COc1cc2c3c(c1OCC(C)C)-c1cc4c(cc1CC3N(C)CC2)OCO4 (racemic) | 367 nM
29 | CCCCOc1cc2c3c(c1OC)-c1cc4c(cc1CC3N(C)CC2)OCO4 (racemic) | 943 nM
30 | C=CCOc1c(OC)cc2c3c1-c1cc4c(cc1CC3N(C)CC2)OCO4 (racemic) | 70 nM
31 | COc1cc2c3c(c1OCC1CCCCC1)-c1cc4c(cc1CC3N(C)CC2)OCO4 (racemic) | 1720 nM
32 | CCCCCCOc1c(OC)cc2c3c1-c1cc4c(cc1CC3N(C)CC2)OCO4 (racemic) | 71 nM
33 | CCC(CC)COc1c(OC)cc2c3c1-c1cc4c(cc1CC3N(C)CC2)OCO4 (centres undefined) | 806 nM
34 | CCCN1CCc2cc(OC)c(OC)c3c2C1Cc1cc2c(cc1-3)OCO2 (racemic) | > 10000 nM
35 | CCCOc1cc2c3c(c1OC)-c1cc4c(cc1CC3N(C)CC2)OCO4 (racemic) | 389 nM
36 | COc1cc2c3c(c1OCCCO)-c1cc4c(cc1CC3N(C)CC2)OCO4 (racemic) | 708 nM
37 | COc1c(Br)c2c3c(c1OC)-c1c(Br)c4c(c(Br)c1CC3N(C)CC2)OCO4 (racemic) | 43 nM
38 | COc1c(OCc2ccccc2)cc2c3c1-c1cc4c(cc1CC3N(C)CC2)OCO4 (racemic) | 154 nM
39 | CCCCN1CCc2cc(OC)c(OC)c3c2C1Cc1cc2c(cc1-3)OCO2 (racemic) | > 10000 nM
40 | COc1c(OCC2CC2)cc2c3c1-c1cc4c(cc1CC3N(C)CC2)OCO4 (racemic) | 484 nM
41 | CCOc1cc2c3c(c1OC)-c1cc4c(cc1CC3N(C)CC2)OCO4 (racemic) | 378 nM
42 | COc1c(Br)c2c3c(c1OC)-c1cc4c(cc1CC3N(C)CC2)OCO4 (racemic) | 53 nM
43 | COc1cc2c3c(c1OC)-c1cc4c(cc1CC3N(CC1CC1)CC2)OCO4 (racemic) | > 10000 nM
44 | CCCCCOc1cc2c3c(c1OC)-c1cc4c(cc1CC3N(C)CC2)OCO4 (racemic) | > 10000 nM
